# What was measured:
# Format in all cases: functional, cell-based
# 5637 = experiment: Antiproliferative activity against human 5637 cells after 10 days; settings: Homo sapiens, 5637, 240 h
# Outline: (§1)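 Tested as part of a 240-line cancer cell panel (Eurofins Oncopanel); all lines were mycoplasma-negative and STR-verified. Cells were exposed to a compound concentration series in 2D culture for 10 days. The highest concentration was 10 μM or 25 μM, depending on the inhibitor. Antiproliferative IC50 was derived from the mean of three biological replicates.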
# 769-P = experiment: Antiproliferative activity against human 769-P cells after 10 days; settings: 240 h; outline: as §1
# A101D = experiment: Antiproliferative activity against human A101D cells after 10 days; settings: 240 h; outline: as §1
# A-375 = experiment: Antiproliferative activity against human A-375 cells after 10 days; settings: A-375, 240 h; outline: as §1
# A498 = experiment: Antiproliferative activity against human A498 cells after 10 days; settings: A498, 240 h; outline: as §1
# ARH-77 = experiment: Antiproliferative activity against human ARH-77 cells after 10 days; settings: ARH-77, 240 h; outline: as §1
# ASPC1 = experiment: Antiproliferative activity against human ASPC1 cells after 10 days; settings: ASPC1, 240 h; outline: as §1
# [1] = Antiproliferative activity against human BC1 cells after 10 days; settings: BC1, 240 h; outline: as §1
# [2] = Antiproliferative activity against human SK-N-BE(2)-C cells after 10 days; settings: 240 h
# BT-20 = experiment: Antiproliferative activity against human BT-20 cells after 10 days; settings: BT-20, 240 h; outline: as §1
# BT-474 = experiment: Antiproliferative activity against human BT-474 cells after 10 days; settings: BT-474, 240 h; outline: as §1
# CAL-62 = experiment: Antiproliferative activity against human CAL-62 cells after 10 days; settings: CAL-62, 240 h; outline: as §1
# Capan-2 = experiment: Antiproliferative activity against human Capan2 cells after 10 days; settings: Capan-2, 240 h
# Outline: (§2)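 10-day 2D proliferation screen of a broad cancer cell panel (about 240 lines, Eurofins Oncopanel). All lines were mycoplasma negative and STR verified. Compounds were dosed up to a top concentration of 10 μM or 25 μM, depending on the inhibitor. Anti-proliferative IC50 values are the average of three biological replicates.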
# [3] = Antiproliferative activity against human CEM/C1 cells after 10 days; settings: CEM/C1, 240 h; outline: as §1
# COLO 205 = experiment: Antiproliferative activity against human COLO 205 cells after 10 days; settings: COLO 205, 240 h; outline: as §1
# COLO-320-HSR = experiment: Antiproliferative activity against human COLO 320HSR cells after 10 days; settings: 240 h; outline: as §1
# COR-L105 = experiment: Antiproliferative activity against human COR-L105 cells after 10 days; settings: COR-L105, 240 h; outline: as §2
# DMS-273 = experiment: Antiproliferative activity against human DMS-273 cells after 10 days; settings: DMS-273, 240 h; outline: as §2
# EB-3 = experiment: Antiproliferative activity against human EB-3 cells after 10 days; settings: EB-3, 240 h; outline: as §2
# HEL 92.1.7 = experiment: Antiproliferative activity against human HEL 92.1.7 cells after 10 days; settings: HEL 92.1.7, 240 h; outline: as §2
# HeLa = experiment: Antiproliferative activity against human HeLa cells after 10 days; settings: 240 h; outline: as §2
# [4] = Antiproliferative activity against human HLF cells after 10 days; settings: 240 h; outline: as §2
# Hs 294T = experiment: Antiproliferative activity against human Hs 294T cells after 10 days; settings: 240 h; outline: as §2
# Hs-578T = experiment: Antiproliferative activity against human Hs 578T cells after 10 days; settings: 240 h; outline: as §2
# Hs 766 = experiment: Antiproliferative activity against human Hs766T cells after 10 days; settings: Hs 766, 240 h; outline: as §2
# HT = experiment: Antiproliferative activity against human HT cells after 10 days; settings: 240 h; outline: as §2
# HT-1376 = experiment: Antiproliferative activity against human HT-1376 cells after 10 days; settings: HT-1376, 240 h; outline: as §2
# HuCCT-1 = experiment: Antiproliferative activity against human HuCCT-1 cells after 10 days; settings: HuCCT-1, 240 h; outline: as §2
# JAR = experiment: Antiproliferative activity against human JAR cells after 10 days; settings: 240 h
# Outline: (§3)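 Broad cancer cell line panel (Eurofins Oncopanel, about 240 lines; mycoplasma negative, STR verified) grown in 2D culture and exposed to compound in a 10-day proliferation assay. The top concentration was 10 μM for the SMYD2 inhibitor series and 25 μM for the SMYD3 inhibitor. The proliferative IC50 is taken from concentration-response data, each value the mean of three biological replicates.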
# K562 = experiment: Antiproliferative activity against human K562 cells after 10 days; settings: K562, 240 h; outline: as §3
# [5] = system: KATO III stomach cancer cell line; experiment: Antiproliferative activity against human KATO III cells after 10 days; settings: 240 h; outline: as §3
# LNCaP = experiment: Antiproliferative activity against human LNCaP cells after 10 days; settings: 240 h; outline: as §3
# Malme-3M = experiment: Antiproliferative activity against human Malme-3M cells after 10 days; settings: 240 h; outline: as §3
# MDA-MB-453 = experiment: Antiproliferative activity against human MDA-MB-453 cells after 10 days; settings: MDA-MB-453, 240 h
# Outline: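 Cell lines run in the Eurofins Oncopanel broad cancer panel, all mycoplasma-negative and STR-verified. Cells were exposed to a compound concentration series in a 10-day proliferation assay, and an anti-proliferative IC50 was derived. Values are the mean of three biological replicates.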
# MeWo = experiment: Antiproliferative activity against human MeWo cells after 10 days; settings: 240 h; outline: as §3
# MG-63 = experiment: Antiproliferative activity against human MG-63 cells after 10 days; settings: MG-63, 240 h; outline: as §3
# MOLT-16 = experiment: Antiproliferative activity against human MOLT-16 cells after 10 days; settings: MOLT-16, 240 h; outline: as §3
# NCI-H295R = experiment: Antiproliferative activity against human NCI-H295R cells after 10 days; settings: 240 h; outline: as §3
# NCI-H508 = experiment: Antiproliferative activity against human NCI-H508 cells after 10 days; settings: NCI-H508, 240 h; outline: as §3
# OVCAR-3 = experiment: Antiproliferative activity against human OVCAR-3 cells after 10 days; settings: OVCAR-3, 240 h; outline: as §3
# PC-3 = experiment: Antiproliferative activity against human PC-3 cells after 10 days; settings: PC-3, 240 h; outline: as §3
# SHP77 = experiment: Antiproliferative activity against human SHP77 cells after 10 days; settings: SHP77, 240 h
# SiHa = experiment: Antiproliferative activity against human SiHa cells after 10 days; settings: 240 h
# SJSA-1 = experiment: Antiproliferative activity against human SJSA-1 cells after 10 days; settings: SJSA-1, 240 h
# SK-LMS-1 = experiment: Antiproliferative activity against human SK-LMS-1 cells after 10 days; settings: SK-LMS-1, 240 h
# ST486 = experiment: Antiproliferative activity against human ST486 cells after 10 days; settings: ST486, 240 h
# SW13 = experiment: Antiproliferative activity against human SW13 cells after 10 days; settings: SW13, 240 h
# SW1353 = experiment: Antiproliferative activity against human SW1353 cells after 10 days; settings: SW1353, 240 h
# SW948 = experiment: Antiproliferative activity against human SW948 cells after 10 days; settings: SW948, 240 h
# WiDr = experiment: Antiproliferative activity against human WiDr cells after 10 days; settings: 240 h
smiles,measurement,setting,value
O=C(NC1CN(Cc2cnn(Cc3ccccc3)c2)C1)c1cn(C2CC2)nn1,IC50,5637,> 10 µM
same,IC50,769-P,> 10 µM
same,IC50,A101D,> 10 µM
same,IC50,A-375,> 10 µM
same,IC50,A498,> 10 µM
same,IC50,ARH-77,> 10 µM
same,IC50,ASPC1,> 10 µM
same,IC50,[1],> 10 µM
same,IC50,[2],> 10 µM
same,IC50,BT-20,> 10 µM
same,IC50,BT-474,> 10 µM
same,IC50,CAL-62,> 10 µM
same,IC50,Capan-2,> 10 µM
same,IC50,[3],> 10 µM
same,IC50,COLO 205,> 10 µM
same,IC50,COLO-320-HSR,> 10 µM
same,IC50,COR-L105,> 10 µM
same,IC50,DMS-273,> 10 µM
same,IC50,EB-3,> 10 µM
same,IC50,HEL 92.1.7,> 10 µM
same,IC50,HeLa,> 10 µM
same,IC50,[4],> 10 µM
same,IC50,Hs 294T,> 10 µM
same,IC50,Hs-578T,> 10 µM
same,IC50,Hs 766,> 10 µM
same,IC50,HT,> 10 µM
same,IC50,HT-1376,> 10 µM
same,IC50,HuCCT-1,> 10 µM
same,IC50,JAR,> 10 µM
same,IC50,K562,> 10 µM
same,IC50,[5],> 10 µM
same,IC50,LNCaP,> 10 µM
same,IC50,Malme-3M,> 10 µM
same,IC50,MDA-MB-453,> 10 µM
same,IC50,MeWo,> 10 µM
same,IC50,MG-63,> 10 µM
same,IC50,MOLT-16,> 10 µM
same,IC50,NCI-H295R,> 10 µM
same,IC50,NCI-H508,> 10 µM
same,IC50,OVCAR-3,> 10 µM
same,IC50,PC-3,> 10 µM
same,IC50,SHP77,> 10 µM
same,IC50,SiHa,> 10 µM
same,IC50,SJSA-1,> 10 µM
same,IC50,SK-LMS-1,> 10 µM
same,IC50,ST486,> 10 µM
same,IC50,SW13,> 10 µM
same,IC50,SW1353,> 10 µM
same,IC50,SW948,> 10 µM
same,IC50,WiDr,> 10 µM
Cc1cn(CCN2CCN(c3ccccc3-c3cc(C#N)cc(C(=O)NCCCN4CCCC4)c3)CC2)c2ccccc12,IC50,5637,6.75 µM
same,IC50,769-P,2.76 µM
same,IC50,A101D,1.23 µM
same,IC50,A-375,1.91 µM
same,IC50,A498,2.01 µM
same,IC50,ARH-77,0.78 µM
same,IC50,ASPC1,3.01 µM
same,IC50,[1],3.65 µM
same,IC50,[2],3.31 µM
same,IC50,BT-20,3.35 µM
same,IC50,BT-474,2.94 µM
same,IC50,CAL-62,2.07 µM
same,IC50,Capan-2,1.57 µM
same,IC50,[3],1.27 µM
same,IC50,COLO 205,0.944 µM
same,IC50,COLO-320-HSR,2.74 µM
same,IC50,COR-L105,1.11 µM
same,IC50,DMS-273,0.987 µM
same,IC50,EB-3,0.329 µM
same,IC50,HEL 92.1.7,3.53 µM
same,IC50,HeLa,2.96 µM
same,IC50,[4],2.44 µM
same,IC50,Hs 294T,2.48 µM
same,IC50,Hs-578T,6.14 µM
same,IC50,Hs 766,2.75 µM
same,IC50,HT,1.93 µM
same,IC50,HT-1376,2.35 µM
same,IC50,HuCCT-1,1.24 µM
same,IC50,JAR,2.88 µM
same,IC50,K562,3.21 µM
same,IC50,[5],1.39 µM
same,IC50,LNCaP,3.44 µM
same,IC50,Malme-3M,2.4 µM
same,IC50,MDA-MB-453,1.5 µM
same,IC50,MeWo,1.98 µM
same,IC50,MG-63,6.12 µM
same,IC50,MOLT-16,1.11 µM
same,IC50,NCI-H295R,4.84 µM
same,IC50,NCI-H508,3.09 µM
same,IC50,OVCAR-3,3.95 µM
same,IC50,PC-3,2.77 µM
same,IC50,SHP77,1.65 µM
same,IC50,SiHa,3.26 µM
same,IC50,SJSA-1,1.47 µM
same,IC50,SK-LMS-1,2.41 µM
same,IC50,ST486,0.955 µM
same,IC50,SW13,2.68 µM
same,IC50,SW1353,2.98 µM
same,IC50,SW948,3.91 µM
same,IC50,WiDr,0.838 µM

# Reference: ChEMBL document CHEMBL5674880 (PLoS One, 2018)
